# In the library only some 2.4% were active in any assay of this set; here they are far more common.
# MT stabilize HCS: microtubule stabilizers in HeLa cells; HeLa tubulin immunostaining HCS, 24 h; share of cells brighter than vehicle mean+2SD; % tubulin-high responders, % at 10 µM; 200,000 compounds, 0.83% hits; AID 2205;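 active means plate Z-score above 3 for both tubulin-high and condensed-nucleus cell shares, with cell loss under 80%, at 10 µM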;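 further: anti alpha tubulin signal scored within the nucleus-defined area of each cell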
# EP2 modulator: EP2 receptor (human) modulation; P43116; EP2-expressing cells, cAMP HTRF FRET, PGE2 co-stimulation; induction, % at 25 µM; 260,000 compounds, 0.83% hits; AID 940;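 active means compounds whose cAMP rise, as percent of the full-agonist control response, exceeds 60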;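 further: rat C6 glioma line stably carrying human EP2 under a CMV promoter; the protocol text gives 20 µM as final concentration; 100% = response of wells given 1 µM PGE2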
# Target sequence (P43116 whole entry, looked up): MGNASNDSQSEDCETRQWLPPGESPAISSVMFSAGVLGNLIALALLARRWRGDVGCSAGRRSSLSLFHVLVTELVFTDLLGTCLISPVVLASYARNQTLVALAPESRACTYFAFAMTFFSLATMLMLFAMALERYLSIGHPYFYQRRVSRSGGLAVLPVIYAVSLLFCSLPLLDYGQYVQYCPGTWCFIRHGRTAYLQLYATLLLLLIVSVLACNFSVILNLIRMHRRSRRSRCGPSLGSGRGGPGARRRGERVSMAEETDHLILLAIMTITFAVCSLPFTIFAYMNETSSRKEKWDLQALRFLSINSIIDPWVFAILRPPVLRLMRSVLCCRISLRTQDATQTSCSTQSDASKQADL
# bCat nuc transl: alters nuclear translocation of beta-catenin in HeLa cells | immunofluorescence imaging | nuclear translocation activity, % at 5 µM | 190,000 compounds, 0.3% hits | AID 1665;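 active means nuclear translocation activity above 50% at 5 µM, with a well cell count of 50 or more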;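 further: per-cell ratio of nuclear to cytoplasmic median beta-catenin stain intensity; plate controls were DMSO negative control for no effect and GSK-3 inhibitor IX positive control for full effect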
#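 test system = HeLa cells, endogenous beta-catenin | dosing = single 5 µM dose plus 0.02–20 µM confirmation series | times = compound treatment 24 h, 37°C, 5% CO2 | technique = beta-catenin immunofluorescence imaging with DAPI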
# PGE2 EP2 inh: inhibitors of human EP2 prostaglandin E2 receptor; P43116; C6 glioma cells expressing human EP2, cAMP TR-FRET; cells stimulated with saturating PGE2; inhibition, % at 25 µM; 260,000 compounds, 0.52% hits;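 active means percent inhibition above 40 after rounding to a whole number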;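 further: rat C6 glioma host cells with rolipram phosphodiesterase inhibitor present; the protocol text gives 20 µM as final concentration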
# Tb hexokinase: T. brucei hexokinase 1 inhibition | 220,000 compounds, 0.11% hits | inhibition, % at 10 µM | AID 1430 | recombinant TbHK1, G6PDH-coupled NADH A340;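 active means inhibition of 50% or more in the single-dose primary screen; inactive means inhibition below 50%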
# HMGR II inh: E. faecalis class II HMG-CoA reductase inhibition; purified E. faecalis HMGR, NADPH absorbance 340 nm kinetic; inhibition, % at 10 µM; 190,000 compounds, 0.41% hits; AID 1066;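 active means inhibition above a set limit, the median over all tested compounds plus 3 SD, cut at about 9.5% in these data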;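 further: enzyme runs in reverse so mevalonate oxidation gives rising NADPH absorbance; 0% = complete reaction with DMSO and 100% = background rate lacking mevalonate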
# The depositor's hits bear a star; x = not tested or not shown; ! = a repeat was not active.
SMILES,MT stabilize HCS,EP2 modulator,bCat nuc transl,PGE2 EP2 inh,Tb hexokinase,HMGR II inh
COc1ccc(N(C(=O)c2ccco2)S(=O)(=O)c2cccs2)cc1,3.5,-10.7,-2.8,26.4,5.4,-3.1
CCOc1ccc(OCC)c(NC(=O)CSc2cc(C)nc3ccc(OC)cc23)c1,x,-35.9,x,6.3,x,x
CN(C)c1ccc2c3c(ccc(N(C)C)c13)COC2,2.0,-9.7,-2.5,6.7,-6.2,14.8*
CCC(CN1CCOCC1)NC(=O)Cc1coc2cc(C)cc(C)c12 (stereo not given),x,-23.6,x,6.8,x,x
COc1ccc(/C=N/NC(=O)CCC(=O)Nc2ccccc2)cc1OC,2.1,-3.5,0.3,4.1,-6.8,-0.5
CCn1c(COc2cccc3ccccc23)nnc1SC(C)C(=O)OC (stereo not given),x,-6.9,x,8.0,x,x
O=C(NCc1ccc(N2CCCC2=O)cc1)c1ccc(F)cc1,9.4*,-4.1,-2.5,11.1,-3.1,3.5
COc1ccccc1NC(=O)N(CCO)Cc1cc2cc(C)ccc2[nH]c1=O,x,-46.0,x,7.0,x,x
CCN(CC)c1ccc(/C=N/N=C(N)N)c(O)c1,6.9,-32.4,77.4*,12.2,-36.8,0.8
O=c1cc(O)c2ccc(O)cc2o1,5.2,8.0,-1.1,10.3,-9.3,0.7
CC(=O)NC(Cc1cccc(C)c1)C(=O)NC1CCN(c2ncccc2[N+](=O)[O-])CC1 (stereo not given),4.1,-0.8,0.6,9.7,-5.5,0.6
CCOc1ncccc1C(=O)N1CCN(c2cccc(C)c2C)CC1,11.4*,-12.1,185.6*,7.5,8.5,-4.2
CN1C[C@H](c2ccccc2)C(O)([C@]2(c3ccccc3)CN(C)C[C@H](c3ccccc3)C2=O)[C@H](c2ccccc2)C1 (stereo not given in full),x,21.0,x,39.7*,x,x
CCOc1ccc(Cl)cc1S(=O)(=O)n1cnc2ccccc21,24.2*,12.5,x,10.8,-6.8,-5.5
CCOC(=O)c1[nH]c2c(c1C)C(=O)CC(c1ccc(F)cc1)C2 (stereo not given),8.6,-9.2,76.3*,7.5,-7.1,-1.3
CC(C)=N/N=C(\N)SCc1ccccc1,x,18.0,-1.1,6.2,-2.0,x
CCNc1nc(SCc2ccccc2)nc(N2CCOCC2)n1,2.1,63.0*,-1.5,7.1,-4.7,-1.5
Cc1ncc(-c2ccncc2)c(C2CCCN(C(=O)CCn3nnc4ccccc43)C2)n1 (stereo not given),x,-3.1,x,x,x,x
CN(C)c1ccc(/C=N/OC(=O)Nc2ccccc2Cl)cc1,31.0*,-33.5,0.4,1.0,-12.2,-2.3
O=C(/C=C/c1ccco1)NC(=S)Nc1nc(-c2ccc(Cl)cc2)cs1,12.4*,12.0,-2.5,12.0,3.5,-5.5
O=C(N/N=C/c1cccc2ccccc12)c1n[nH]c2c1CCCC2,30.6*,-18.8,8.8,1.1,-16.2,3.5
Clc1ccc(-n2ncc3c(NCc4ccco4)ncnc32)cc1,6.3,-7.3,-2.8,5.4,0.6,1.3
CCc1ccccc1NC(=O)CSc1nc2ccc(OC)cc2cc1C,x,69.8*,x,21.7,x,x
Cc1ccc(Cl)cc1NC(=O)CN1CCC(c2nc3ccccc3s2)CC1,x,-92.4,x,10.4,x,x
COC1=CC(=O)C(O)=C/C1=C\C=C\c1ccccc1,x,-31.9,x,111.5*,x,x
SMILES,MT stabilize HCS,EP2 modulator,bCat nuc transl,PGE2 EP2 inh,Tb hexokinase,HMGR II inh
COc1cc2c(cc1NC(=S)Nc1cccc3ccccc13)oc1ccccc12,2.8,-27.9,-1.6,42.5*,-20.6,0.8
Cc1cc(C)c2c(c1)N[C@H](c1cccs1)[C@@H]1CCO[C@H]21,x,-1.6,1.4,11.3,-3.2,x
Cc1sc2nc(Cc3ccccc3)n(C3CCN(C(=O)C(C)C)CC3)c(=O)c2c1C,x,35.3,x,4.0,x,x
Cn1c(-c2ccc(F)cc2)cnc1NCc1ccccc1,8.5,9.2,0.6,3.9,5.5,-2.5
Cc1cccc(/C=C/C(=O)c2ccc(NC3=NCCCS3)cc2)c1,11.2,-12.5,11.0,13.1,-28.5,1.3
COc1ccc(/C=N/NC(=O)c2cccc(Br)c2)cc1Cn1cc(Cl)cn1,40.7*,-5.8,x,19.1,0.6,-3.0
Cc1cc2c(s1)c1cnn(CC(=O)O)c(=O)c1n2Cc1ccc(F)cc1,x,-97.1,x,4.6,x,x
CCOc1ccc2[nH]c3c(N4CCc5ccccc5C4)ncnc3c2c1,x,-51.8,47.7,43.7*,-6.3,x
C#CCSc1nccc(-c2nn(-c3ccc(C)cc3)ccc2=O)n1,2.6,10.4,-0.6,19.0,-31.3,-0.1
COc1cc2cc(C(c3nnnn3C(C)(C)C)N3CCc4ccccc43)c(=O)[nH]c2cc1OC (stereo not given),1.6,30.1,-5.7,149.6*,-47.6,-3.8
CC(=O)NC(Cc1cccc(F)c1)C(=O)NC1CCN(c2ncccc2[N+](=O)[O-])CC1 (stereo not given),0.8,13.3,2.8,10.3,0.6,15.5*
O=c1[nH]c2cc3c(cc2cc1CN(Cc1ccco1)C(=S)NCC1CCCO1)OCCO3 (stereo not given),22.1*,6.5,18.4,6.3,-13.3,-4.7
Cc1ccc2cc(CN(CC3CCCO3)C(=S)Nc3ccccc3)c(=O)[nH]c2c1 (stereo not given),16.0*,4.8,63.5*,6.3,-10.1,-3.9
CC(C)Sc1nc2c(c(=O)[nH]c(=O)n2C)n1CCCc1ccccc1,x,71.4*,x,9.2,x,x
N#CC1(c2ccc(NC(=O)c3ccccc3)cc2)CCCC1,3.0,-27.8,0.3,9.4,-5.3,12.9*
O=C(CCSc1nc2ccccc2s1)N/N=C/c1c(O)ccc2ccccc12,20.6*,-86.8,1.7,17.3,1.2,-5.7
CCC(c1nnnn1Cc1cccs1)N1CCN(c2cccc(OC)c2)CC1 (stereo not given),x,25.7,x,7.5,x,x
CCn1cnc2c(oc3ccccc32)c1=O,1.5,-19.4,0.3,5.3,7.0,11.1*
CCOc1ccc2c(ccc(/C=C/c3cc(C)c4cccnc4c3O)[n+]2C)c1,x,49.6,x,51.8*,x,x
CCCCCOC(=O)c1[nH]c2c(c1C)C(=O)CC(c1ccco1)C2 (stereo not given),9.9,-7.0,59.1*,6.0,11.6,-5.7
O=C1CC(C(=O)Nc2cccc(Cl)c2)n2ncnc2N1 (stereo not given),4.3,26.1,-1.1,5.4,2.6,11.6*
CC1CN(C(=O)c2ccc(Cl)cc2)CC(C)O1 (stereo not given),x,3.1,x,6.4,x,x
COc1ccc(OC)c(C2=Nn3c(nnc3-c3cc(OC)c(OC)c(OC)c3)SC2)c1,1.6,-24.1,-2.1,3.9,-10.5,-2.0
CC(C(=O)NCCn1nnn(-c2ccccc2)c1=O)n1cnc2ccccc2c1=O (stereo not given),x,-41.9,x,7.9,x,x
CCOC(=O)CSc1nc(C)c2cc(C)c(C)cc2n1,0.6,19.7,0.3,8.6,-2.6,12.7*
O=C(Nc1nn[nH]n1)c1nc(-c2ccccc2)cc(=O)[nH]1,x,19.7,x,55.0*,x,x
COC(=O)[C@@]1(C)CCC[C@]2(C)c3ccc(O)c(C(C)C)c3CCC12 (stereo not given in full),x,10.3,x,13.4,x,x

# High-throughput results from PubChem BioAssay.
